# From ChEMBL document CHEMBL3817776, “Discovery and Structure-Activity Relationships of the Neoseptins: A New Class of Toll-like Receptor-4 (TLR4) Agonists” (J Med Chem, 2016)
# Activity calls are given as the source filed them.
# Columns and labels:
# Toll-like receptor 4 = biological target: T1, Toll-like receptor 4 (Mus musculus, UniProt Q9QUK6); experiment: (§1) Agonist activity at TLR4 in C57BL/6J mouse macrophages assessed as stimulation of TNFalpha release after 4 hrs by ELISA
# T1 sequence (Q9QUK6 whole entry): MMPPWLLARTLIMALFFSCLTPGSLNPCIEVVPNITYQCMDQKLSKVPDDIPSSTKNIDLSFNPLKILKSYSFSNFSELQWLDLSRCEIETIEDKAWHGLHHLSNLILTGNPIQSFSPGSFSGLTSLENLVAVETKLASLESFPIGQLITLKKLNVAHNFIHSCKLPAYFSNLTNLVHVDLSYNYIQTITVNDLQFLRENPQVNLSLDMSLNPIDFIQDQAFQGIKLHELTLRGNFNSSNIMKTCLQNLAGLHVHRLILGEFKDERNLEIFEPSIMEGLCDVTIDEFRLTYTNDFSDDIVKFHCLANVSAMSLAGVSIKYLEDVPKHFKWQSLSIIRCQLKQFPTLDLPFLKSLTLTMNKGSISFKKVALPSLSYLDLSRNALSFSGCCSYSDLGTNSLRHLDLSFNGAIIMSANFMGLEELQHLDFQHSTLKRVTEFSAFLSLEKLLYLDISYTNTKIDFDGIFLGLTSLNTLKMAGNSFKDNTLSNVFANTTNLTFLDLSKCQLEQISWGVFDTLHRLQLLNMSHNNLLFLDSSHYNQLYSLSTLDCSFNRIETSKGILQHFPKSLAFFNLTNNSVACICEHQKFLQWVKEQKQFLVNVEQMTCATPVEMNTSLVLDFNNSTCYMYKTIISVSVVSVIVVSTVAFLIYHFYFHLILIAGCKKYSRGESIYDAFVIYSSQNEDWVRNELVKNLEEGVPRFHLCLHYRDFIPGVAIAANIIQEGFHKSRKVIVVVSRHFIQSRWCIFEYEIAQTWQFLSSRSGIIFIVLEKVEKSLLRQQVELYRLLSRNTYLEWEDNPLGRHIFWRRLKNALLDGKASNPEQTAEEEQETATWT
# How it was run: (§2)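 Peritoneal macrophages from wild-type C57BL/6J mice, collected by PBS lavage and cultured in DMEM/10% FBS at 37 °C, 5% CO2. Seeded at 1 × 10^5 cells/well and treated 4 h with compound in DMSO (0.5% final) beside ultra-pure LPS and DMSO controls. Supernatant TNF-α measured by ELISA; mean of triplicates.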
# [1] = biological target: T2, Toll-like receptor 4 (Mus musculus) (UniProt Q9QUK6); experiment: as §1; how it was run: as §2
# T2 sequence (whole entry): T1 sequence (Q9QUK6 whole entry)
# [2] = biological target: T2, Toll-like receptor 4 (Mus musculus); experiment: Agonist activity at TLR4 in C57BL/6J mouse macrophages assessed as stimulation of TNFalpha release at 50 uM after 4 hrs by ELISA; how it was run: as §2
# Mus musculus [3] = species on record: Mus musculus; experiment: Agonist activity at TLR4 lps3/lps3 mutant in C57BL/6J mouse macrophages assessed as stimulated release of TNFalpha after 4 hrs by ELISA
# How it was run: (§3)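 Macrophages taken from mice carrying disabling germline mutations or knockouts in TLR or signaling-pathway genes. Exposed to compound at 50 µM; TNF-α released into the medium measured by ELISA. Results representative of two independent experiments; error bars SEM.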
# Mus musculus [4] = experiment: Adjuvant activity in C57BL/6J mouse assessed as increase in OVA-specific IgG2a levels at 250 mg/kg, im after 21 days by ELISA; assay type: functional, organism-based
# How it was run: (§4)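 C57BL/6 mice, 4 per group, immunized i.m. with 100 µg ovalbumin (endotoxin <1 EU/mg) plus compound in propylene glycol vehicle, or vehicle alone. OVA-specific IgG subclasses in serum titrated by ELISA at day 21. Mean ± SEM.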
# Mus musculus [5] = experiment: Adjuvant activity in C57BL/6J mouse assessed as increase in OVA-specific IgG3 levels at 250 mg/kg, im after 21 days by ELISA; assay type: functional, organism-based; how it was run: as §4
# [6] = biological target: T2, Toll-like receptor 4 (Mus musculus); experiment: Agonist activity at TLR4 receptor in C57BL/6J mouse macrophages harboring Ikbkg panr2/Y mutant assessed as induction of TNFalpha release at 50 uM after 4 hrs by ELISA; how it was run: as §3
# Macrophage [7] = experiment: Induction of TNFalpha release in TLR3 deficient C57BL/6J mouse macrophages at 50 uM after 4 hrs by ELISA; assay type: functional, cell-based; how it was run: as §3
# [8] = biological target: T2, Toll-like receptor 4 (Mus musculus); experiment: Agonist activity at TLR4 receptor in C57BL/6J mouse macrophages harboring MYD88 poc/poc mutant assessed as induction of TNFalpha release at 50 uM after 4 hrs by ELISA; how it was run: as §3
# Macrophage [9] = experiment: Induction of TNFalpha release in C57BL/6J mouse macrophages harboring TLR6 int/int mutant at 50 uM after 4 hrs by ELISA; assay type: functional, cell-based; how it was run: as §3
# Macrophage [10] = experiment: Induction of TNFalpha release in C57BL/6J mouse macrophages harboring TLR2 ingd/ingd mutant at 50 uM after 4 hrs by ELISA; assay type: functional, cell-based; how it was run: as §3
# [11] = biological target: T2, Toll-like receptor 4 (Mus musculus); experiment: Agonist activity at TLR4 receptor in LY96 deficient C57BL/6J mouse macrophages assessed as induction of TNFalpha release at 50 uM after 4 hrs by ELISA; how it was run: as §3
# [12] = biological target: T2, Toll-like receptor 4 (Mus musculus); experiment: Agonist activity at TLR4 receptor in C57BL/6J mouse macrophages harboring Irak4 otiose/otiose mutant assessed as induction of TNFalpha release at 50 uM after 4 hrs by ELISA; how it was run: as §3
# Mus musculus [13] = experiment: Adjuvant activity in C57BL/6J mouse assessed as increase in OVA-specific IgG1 levels up to 250 mg/kg, im after 21 days by ELISA; assay type: functional, organism-based; how it was run: as §4
# Macrophage [14] = experiment: Induction of TNFalpha release in C57BL/6J mouse macrophages harboring CD14 hdl/hdl mutant at 50 uM after 4 hrs by ELISA; assay type: functional, cell-based; how it was run: as §3
# Macrophage [15] = experiment: Induction of TNFalpha release in C57BL/6J mouse macrophages harboring TLR7 rsq1/rsq1 mutant at 50 uM after 4 hrs by ELISA; assay type: functional, cell-based; how it was run: as §3
# Macrophage [16] = experiment: Induction of TNFalpha release in C57BL/6J mouse macrophages harboring TLR9 CpG3/CpG3 mutant at 50 uM after 4 hrs by ELISA; assay type: functional, cell-based; how it was run: as §3
# [17] = biological target: T2, Toll-like receptor 4 (Mus musculus); experiment: Agonist activity at TLR4 receptor in C57BL/6J mouse macrophages harboring Ticam1 Lps2/Lps2 mutant assessed as induction of TNFalpha release at 50 uM after 4 hrs by ELISA; how it was run: as §3
# Mus musculus [18] = experiment: Adjuvant activity in C57BL/6J mouse assessed as increase in OVA-specific IgG2b levels at 250 mg/kg, im after 21 days by ELISA; assay type: functional, organism-based; how it was run: as §4
Compound,Activity [2],other results
CC(C)(C)OC(=O)[C@H](CCc1ccccc1)NC(=O)c1ccc(N)c(OCCc2ccc(O)cc2)c1,,EC50 (Toll-like receptor 4): 20.7 µM; Activity [1]: Dose-dependent effect
Cc1ccc(CC[C@H](NC(=O)c2ccc(N)c(CCc3ccc(O)cc3)c2)C(=O)OC(C)(C)C)cc1,Active,EC50 (Toll-like receptor 4): 21.6 µM
CC(C)(C)OC(=O)[C@H](CCc1ccccc1)NC(=O)c1ccc(N)c(CCc2ccc(O)cc2)c1,,Activity (Mus musculus [3]): inactive; Activity (Mus musculus [4]): Active; Activity (Mus musculus [5]): Active; Activity [6]: inactive; Activity (Macrophage [7]): Active; EC50 (Toll-like receptor 4): 18.5 µM; Activity [1]: Dose-dependent effect; Activity [8]: inactive; Activity (Macrophage [9]): Active; Activity (Macrophage [10]): Active; Activity [11]: inactive; Activity [12]: inactive; Activity (Mus musculus [13]): Dose-dependent effect; Activity (Macrophage [14]): Active; Activity (Macrophage [15]): Active; Activity (Macrophage [16]): Active; Activity [17]: inactive; Activity (Mus musculus [18]): Active
CC(C)(C)OC(=O)[C@H](CCc1ccccc1)NC(=O)c1ccc(N)c(CCCc2ccc(O)cc2)c1,Active,
CC(C)(C)OC(=O)[C@H](CCc1ccccc1)NC(=O)c1cc(CCc2ccc(O)cc2)ccc1N,inactive,
CC(C)(C)OC(=O)[C@H](CCCCc1ccccc1)NC(=O)c1ccc(N)c(CCc2ccc(O)cc2)c1,inactive,
C#CCC(C)(C)OC(=O)[C@H](CCc1ccccc1)NC(=O)c1ccc(N)c(CCc2ccc(O)cc2)c1,inactive,
CC[C@H](N)C(=O)OC(C)(C)C,Active,
COc1ccc(CC[C@H](NC(=O)c2ccc(N)c(CCc3ccc(O)cc3)c2)C(=O)OC(C)(C)C)cc1,Active,EC50 (Toll-like receptor 4): 22.2 µM
CC(=O)Nc1ccc(C(=O)N[C@@H](CCc2ccccc2)C(=O)OC(C)(C)C)cc1CCc1ccc(O)cc1,inactive,
CC(C)(C)OC(=O)[C@H](CCc1ccc(N)cc1)NC(=O)c1ccc(N)c(CCc2ccc(O)cc2)c1,inactive,
CC(C)(C)OC(=O)[C@H](CCCc1ccccc1)NC(=O)c1ccc(N)c(CCc2ccc(O)cc2)c1,inactive,
CC(C)(C)OC(=O)[C@H](CCc1ccccc1)NC(=O)c1ccc(N)c(Nc2ccc(O)cc2)c1,inactive,
CC(C)(C)OC(=O)[C@H](CCc1ccccc1)NC(=O)c1ccc(N)c(CCc2cccc(O)c2)c1,Active,
CC(C)[C@H](N)C(=O)OC(C)(C)C,Active,
CCCCCCCCCNC(=O)[C@H](CCc1ccccc1)NC(=O)c1ccc(N)c(CCc2ccc(O)cc2)c1,inactive,
CC(C)OC(=O)[C@H](CCc1ccccc1)NC(=O)c1ccc(N)c(CCc2ccc(O)cc2)c1,inactive,
CC(C)(C)OC(=O)[C@H](CCc1ccccc1)NC(=O)c1cc(N)cc(CCc2ccc(O)cc2)c1,Active,
CNc1ccc(C(=O)N[C@@H](CCc2ccccc2)C(=O)OC(C)(C)C)cc1CCc1ccc(O)cc1,inactive,
NC(=O)[C@H](CCc1ccccc1)NC(=O)c1ccc(N)c(CCc2ccc(O)cc2)c1,inactive,
CCCCCCCNC(=O)[C@H](CCc1ccccc1)NC(=O)c1ccc(N)c(CCc2ccc(O)cc2)c1,inactive,
COc1ccc(C[C@H](N)C(=O)Nc2ccc(C(=O)N[C@@H](CCc3ccccc3)C(=O)O)cc2OCCc2ccc(O)cc2)cc1,Active,
CN(C(=O)c1ccc(N)c(CCc2ccc(O)cc2)c1)[C@@H](CCc1ccccc1)C(=O)OC(C)(C)C,inactive,
CC(C)(C)OC(=O)[C@H](CCc1ccccc1)NC(=O)c1ccc(N)c(OCCCc2ccc(O)cc2)c1,inactive,
COc1ccc(CCc2cc(C(=O)N[C@@H](CCc3ccccc3)C(=O)OC(C)(C)C)ccc2N)cc1,inactive,
CC(C)(C)OC(=O)[C@H](CCC1CCCCC1)NC(=O)c1ccc(N)c(CCc2ccc(O)cc2)c1,Active,EC50 (Toll-like receptor 4): 29.5 µM
CC(C)(C)OC(=O)[C@H](CCc1ccccc1)NC(=O)c1ccc([N+](=O)[O-])c(OCCc2ccc(O)cc2)c1,inactive,
CC(C)(C)OC(=O)[C@H](CCc1ccc(O)cc1)NC(=O)c1ccc(N)c(CCc2ccc(O)cc2)c1,inactive,
